High-throughput results: PubChem BioAssay, several laboratories
ALR H2O2 inh = inhibitors of human ALR sulfhydryl oxidase, primary screen, biochemical, H2O2 detection, HRP-luminol luminescence, single point. FAD-linked sulfhydryl oxidase ALR (Homo sapiens), P55789. purified ALR, DTT oxidation. inhibition, % (no concentration beside the values). actives 3.8% (n = 290,000);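 active means mean replicate inhibition above about 79%, with every replicate also reaching it, limit read from the data; inconclusive means only one of the two criteria met; inactive means mean below limit and not every replicate reaching it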
Target sequence (P55789 whole entry, looked up): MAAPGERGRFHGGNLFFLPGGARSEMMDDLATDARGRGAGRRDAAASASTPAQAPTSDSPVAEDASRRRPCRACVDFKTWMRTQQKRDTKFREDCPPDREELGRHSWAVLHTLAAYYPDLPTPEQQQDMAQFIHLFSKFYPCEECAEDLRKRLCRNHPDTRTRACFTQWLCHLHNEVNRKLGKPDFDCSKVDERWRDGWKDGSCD
NALP1 yeast inh = NALP1 inflammasome inhibitors in reconstituted yeast, colorimetric, S. cerevisiae, triplicate retest | actives 0.61% (n = 280,000) | inhibition, % at 10 µM | S. cerevisiae NALP1/ASC/caspase-1 growth, X-gal OD620, 72 h; in the data active means inhibition mostly above about 24%, no sharp cut-off; inactive means mostly below about 32%
UCH37 inh = inhibitors of human UCH37 deubiquitinase, primary screen, biochemical, Ub-AMC cleavage, fluorescence; inhibition, % (no concentration beside the values); Ubiquitin carboxyl-terminal hydrolase isozyme L5 (Homo sapiens), Q9Y5K5; purified proteasome/UCH37; actives 0.33% (n = 330,000);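 active means mean inhibition over replicate wells above about 20%, limit read from the data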
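System: Proteasome-associated human UCH37 deubiquitinase; Input: 0.15 nM proteasome in added enzyme buffer; Also added: Ub-AMC substrate from 1 µM stock; Incubation: 30 min compound-proteasome preincubation then 25 min substrate reaction, room temperature; Detection: fluorescence, ex 355 nm, em 460 nm; Read-out: % inhibition of Ub-AMC cleavage fluorescence; Benchmarks: no-proteasome and no-compound wells.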
ATG4B inhibitor = ATG4B protease inhibitors, primary screen, biochemical, fluorescence, uHTS | ATG4B cleavage of LC3-PLA2, NBD-HPC fluorescence, 1 h | actives 0.51% (n = 340,000) | inhibition, % at 8.33 µM | AID 504462, 2011; in the data active means inhibition above about 40%
Target sequence (Q9Y4P1 whole entry, looked up): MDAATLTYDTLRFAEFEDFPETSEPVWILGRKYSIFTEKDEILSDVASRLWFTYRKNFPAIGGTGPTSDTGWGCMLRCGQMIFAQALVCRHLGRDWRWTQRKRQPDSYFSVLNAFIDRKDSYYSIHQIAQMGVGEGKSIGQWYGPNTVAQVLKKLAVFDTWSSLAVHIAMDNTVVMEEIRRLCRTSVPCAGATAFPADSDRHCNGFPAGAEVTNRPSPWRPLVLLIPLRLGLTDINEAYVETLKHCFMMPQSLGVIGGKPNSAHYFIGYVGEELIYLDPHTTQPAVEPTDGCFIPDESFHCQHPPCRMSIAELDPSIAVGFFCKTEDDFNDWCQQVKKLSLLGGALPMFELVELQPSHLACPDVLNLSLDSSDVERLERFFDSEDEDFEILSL
Calb FLC = C. albicans growth inhibition with fluconazole, primary screen, CaCi-2 strain, Alamar Blue fluorescence; C. albicans CaCi-2 (fluconazole-resistant clinical isolate) + fluconazole, 48 h; growth inhibition, % (concentration not given with the values); actives 0.57% (n = 300,000); AID 1979, 2009;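 active means growth inhibition above about 58% in most replicates, limit read from the data, passing the limit was not always enough; inconclusive means exactly half the replicates above a set limit; inactive means most replicates below a set limit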;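 further: all wells also contain fluconazole at 8 µg/ml as a sub-toxic cotreatment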
NLRP3 yeast inh = NALP3 inflammasome inhibitors in reconstituted yeast, primary screen, luminescence, uHTS; inhibition, % at 10 µM; actives 0.39% (n = 330,000); AID 2825, 2010; Yeast reconstituted NLRP3/ASC/caspase-1, beta-gal luminescence, 24 h;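 active means inhibition of 50% or more; inactive means inhibition below 50%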
Hits are given with their value. Sampled rows, rich in hits. Any-hit rate of the full collection: about 4.8%.

Screening O=C1[C@H](Cc2ccccc2)NCCCC[C@@H](c2ccc(Cl)cc2)N1Cc1ccccc1 returned UCH37 inh inactive and ATG4B inhibitor inactive.
For CCCCCCCCCCCCN1[C@@H](CC(=O)OC)c2cc(C(F)(F)F)ccc2S1(=O)=O the results were ALR H2O2 inh inactive, UCH37 inh inactive, ATG4B inhibitor inactive, Calb FLC inactive and NLRP3 yeast inh inactive.
For Cc1cc(SCc2ccc(Cl)c(Cl)c2)nc(=O)[nH]1 the results were ALR H2O2 inh inactive, NALP1 yeast inh inactive, UCH37 inh inactive, ATG4B inhibitor inactive, Calb FLC inactive and NLRP3 yeast inh inactive.
Screening COc1ccc(CSCCc2n[nH]c(=S)n2-c2ccccc2)cc1C returned ALR H2O2 inh inactive, NALP1 yeast inh inactive, UCH37 inh inactive, ATG4B inhibitor inactive, Calb FLC inactive and NLRP3 yeast inh inactive.
For CCCCN(CCCNc1ncnc2nc[nH]c12)c1ccccc1 the results were ALR H2O2 inh 93, NALP1 yeast inh inactive, UCH37 inh inactive, ATG4B inhibitor inactive, Calb FLC inactive and NLRP3 yeast inh inactive.
`CCCNC(=O)c1nnsc1S(=O)(=O)c1ccc(Cl)cc1` gave NALP1 yeast inh 104.1, UCH37 inh inactive, ATG4B inhibitor inactive and NLRP3 yeast inh inactive.
For COc1ccccc1C=Nn1c(C)nnc1-n1nc(C)cc1C the results were UCH37 inh inactive.
`COc1cccc(C2c3[nH]c4ccccc4c3C[C@H]3C(=O)N(C4CC4)CC(=O)N23)c1` (stereo not given in full) gave ALR H2O2 inh inactive, NALP1 yeast inh inactive, UCH37 inh inactive, ATG4B inhibitor inactive, Calb FLC inactive and NLRP3 yeast inh inactive.
Screening Cc1ccc(-c2csc(N)n2)cc1 returned UCH37 inh inactive and ATG4B inhibitor inactive.
CCCNC(=S)Nc1ccc(Nc2ccccc2)cc1 was read as ALR H2O2 inh 99, NALP1 yeast inh inactive, UCH37 inh inactive, ATG4B inhibitor inactive, Calb FLC inactive and NLRP3 yeast inh inactive.
Screening Cc1cccc(Cc2nnc(CCC(=O)N3CCCCC3c3nccs3)o2)c1 (stereo not given) returned ALR H2O2 inh inactive, NALP1 yeast inh inactive, UCH37 inh inactive, ATG4B inhibitor inactive, Calb FLC 100 and NLRP3 yeast inh inactive.
Screening CC(C)(C)NC(=O)CCC1COc2ccccc2O1 (stereo not given) returned ALR H2O2 inh inactive, NALP1 yeast inh inactive, UCH37 inh inactive, ATG4B inhibitor inactive, Calb FLC inactive and NLRP3 yeast inh inactive.
For CCOC(=O)c1sc(NC(=O)CSC(=S)N2CCN(C)CC2)nc1C the results were ALR H2O2 inh 99, NALP1 yeast inh inactive, UCH37 inh inactive, ATG4B inhibitor inactive, Calb FLC inactive and NLRP3 yeast inh inactive.
COc1cc(C(=O)ON=C2C=C(C)C(=O)C=C2C)cc(OC)c1OC was read as UCH37 inh inactive.
Cc1ccc(C=NNC(=S)Nc2cccc(S(=O)(=O)N(C)C)c2)o1 was read as UCH37 inh inactive.
For FC(F)(F)c1ccc(NN=Cc2cccnc2)nc1 the results were UCH37 inh inactive.
O=C(Nc1ccccc1)ON=Cc1ccc(F)cc1 was read as UCH37 inh inactive.
For O=[N+]([O-])c1ccc(O)c(Nc2ncnc3ccc(Br)cc23)c1 the results were ALR H2O2 inh inactive, NALP1 yeast inh inactive, UCH37 inh inactive, ATG4B inhibitor inactive, Calb FLC 85.1 and NLRP3 yeast inh inactive.
For Nc1ccc(-c2nc3ccc(N)cc3s2)cc1 the results were ALR H2O2 inh 99, UCH37 inh inactive, ATG4B inhibitor inactive, Calb FLC inactive and NLRP3 yeast inh inactive.
`CCn1c(=O)n(CC)c2cc(N3CCCC3)c(NC(=O)c3ccc(F)cc3)cc21` gave ALR H2O2 inh 99.5, NALP1 yeast inh inactive, ATG4B inhibitor inactive, Calb FLC inactive and NLRP3 yeast inh inactive.
Screening CCCCNC(=O)c1cc(-c2ccc(OC)cc2)on1 returned ALR H2O2 inh inactive, NALP1 yeast inh inactive, UCH37 inh inactive, ATG4B inhibitor inactive, Calb FLC inactive and NLRP3 yeast inh inactive.
`CCOC(=O)c1ccc(S(=O)(=O)N2CC(=O)Nc3ccccc32)cc1` gave ALR H2O2 inh 99, NALP1 yeast inh inactive, UCH37 inh inactive, ATG4B inhibitor inactive, Calb FLC inactive and NLRP3 yeast inh inactive.
O=C(Cn1c(-c2ccccc2)noc1=O)Nc1ccc(S(=O)(=O)N2CCOCC2)cc1 was read as NALP1 yeast inh inactive, UCH37 inh inactive, ATG4B inhibitor inactive, Calb FLC inactive and NLRP3 yeast inh inactive.
`CCOC(=O)c1cc2sccc2n1CC(=O)N1CCCC1` gave ALR H2O2 inh inactive, NALP1 yeast inh inactive, UCH37 inh inactive, ATG4B inhibitor inactive, Calb FLC 106.3 and NLRP3 yeast inh inactive.
CCOC(=O)/C=C/C(=O)OCC(=O)Nc1cccc(Br)c1 was read as ALR H2O2 inh 91.2, NALP1 yeast inh inactive, UCH37 inh inactive, ATG4B inhibitor inactive, Calb FLC inactive and NLRP3 yeast inh inactive.
NC(=O)NN=C(CCCCCCC(=NNC(N)=O)c1ccccc1)c1ccccc1 was read as UCH37 inh inactive.
For COC(=O)c1cc(S(=O)(=O)N2CCOCC2)c(Cl)cc1N1CCOCC1 the results were ALR H2O2 inh inactive, NALP1 yeast inh inactive, UCH37 inh inactive, ATG4B inhibitor inactive, Calb FLC inactive and NLRP3 yeast inh inactive.
`CC(CC(=O)NC(C)(C)C)=NNC(=O)COc1ccc(C)cc1Br` gave UCH37 inh inactive.
`Cc1occc1C(=O)N/N=C/c1ccc(N(C)C)cc1` gave ALR H2O2 inh 94, NALP1 yeast inh inactive, ATG4B inhibitor inactive, Calb FLC inactive and NLRP3 yeast inh inactive.
COc1cc(-c2nnc3sc(-c4ccco4)nn23)cc(OC)c1OC was read as ALR H2O2 inh 98, NALP1 yeast inh inactive, UCH37 inh inactive, ATG4B inhibitor inactive, Calb FLC inactive and NLRP3 yeast inh inactive.
`CCOc1cc(C2Nc3ccccc3NC3=C2C(=O)CC(C)(C)C3)ccc1OC(C)=O` (stereo not given) gave ALR H2O2 inh inactive, NALP1 yeast inh inactive, UCH37 inh inactive, ATG4B inhibitor inactive, Calb FLC inactive and NLRP3 yeast inh inactive.
CC(=NNC(=O)Cc1c(C)[nH][nH]c1=O)c1ccc(Cl)c(Cl)c1 was read as UCH37 inh inactive.
For O=C(NN=Cc1ccccc1C(=O)O)c1cccc(S(=O)(=O)Nc2cc(Cl)ccc2Cl)c1 the results were UCH37 inh inactive.
For Cc1cc(C)c(S(=O)(=O)Nc2ccc(O)c(Sc3ncn[nH]3)c2)c(C)c1 the results were ALR H2O2 inh 99.0, NALP1 yeast inh inactive, UCH37 inh inactive, ATG4B inhibitor inactive, Calb FLC inactive and NLRP3 yeast inh inactive.
For COc1ccccc1CNC(=O)CSc1ccc(-c2ccccn2)nn1 the results were ALR H2O2 inh inactive, NALP1 yeast inh inactive, UCH37 inh inactive, ATG4B inhibitor inactive, Calb FLC inactive and NLRP3 yeast inh inactive.
